# Experimental data gathered from unrelated publications.
# Protocols differ between the studies behind these lines.
# Target: Receptor-interacting serine/threonine-protein kinase 2 (RIPK2, Homo sapiens, UniProt O43353)
Compound,observed,action,method,tested at,quantity,value
O=c1[nH]c2ccccc2n1C1CCN(Cc2ccc(-c3[nH]c4cc5ncnc5cc4nc3-c3ccccc3)cc2)CC1,cell-free assay,,,0.5 µM,remaining signal,89.2%
Cn1cc(-c2cc(F)cc(N3CCn4c(cc5c4CCCC5)C3=O)c2CO)cc(Nc2ccc(N3CCN(C4COC4)CC3)cn2)c1=O,enzyme activity,inhibitor,,0.1 µM,inhibition,-5%
CC(C)(C)c1cc(C=C(C#N)C#N)cc(Br)c1O,enzyme activity,inhibitor,,0.5 µM,remaining activity,32.8%
N#CC1(c2ccccn2)CCN(Cc2cc(C(=O)O)c(=O)n3ccccc23)CC1,cell-free assay,,competition with immobilised ligand,1 µM,remaining binding,92%
COc1ncccc1-c1cnn2ccc(N3CCN(C(=O)OC(C)C)CC3)nc12,binding,,competition with immobilised ligand,1 µM,remaining binding,51%
Cn1cncc1[C@@](O)(COc1ccc(C#N)cc1-c1ccc(OC(F)(F)F)cc1)c1ccc(C#N)cc1,cell-free assay,,competition with immobilised ligand,1 µM,remaining binding,100%
Cc1nn(C)cc1-c1nc2c(N3CCN(Cc4ccc(Cl)cc4)CC3)c(Cl)cnc2[nH]1,binding,,competition with immobilised ligand,1 µM,remaining binding,100%
Cn1cc(-c2cccc(N3CCc4c(sc5c4CC(C)(C)C5)C3=O)c2CO)cc(Nc2ccncn2)c1=O,enzyme activity,inhibitor,,1 µM,inhibition,1%
Nc1ncc(-c2nc(N3CCOCC3)nc(N3CCOCC3)n2)c(C(F)F)n1,binding,,competition with immobilised ligand,10 µM,remaining binding,100%
